Laboratory results: PMC5970367 (Chembiochem : a European journal of chemical biology, 2017)
Read-outs that look alike come from different tables or passages of the source.

What was measured:
[1] = system: 5′-fluorescein labeled HCV SLIIb; assay: Reaction kinetics via fluorescence; format: biochemical, hepatitis C virus; conditions: pseudo Michaelis-Menten, catalytic efficiency
How it was run: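 Copper–peptide complexes were formed at 1.1:1 peptide:Cu. Each complex was added to 333 nM 5′-fluorescein-SLIIb with 1 mM ascorbic acid and 1 mM H2O2 in 20 mM HEPES (pH 7.4, 100 mM NaCl) at 25 °C. Fluorescence loss was followed at ex 491/em 518 nm and converted to RNA concentration by a calibration curve. Initial velocities were plotted against catalyst concentration and fit to Michaelis–Menten to give KM and kcat. Values are the mean of ≥3 trials.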

[2] = system: fluorescein-labeled IRES SLIIb; assay: Time-dependent MALDI-TOF mass spectrometry of SLIIb cleavage; format: biochemical, hepatitis C virus; conditions: for Initial Rate (%Overhang/min), 2′, 3′-cPO4: overhang 2′,3′-cyclic phosphates; for Initial Rate (%Overhang/min), 2′, 3′-cPO4 / Initial Rate (%Overhang/min), 3′-AL / Initial Rate (%Overhang/min), 3′-OH / Initial Rate (%Overhang/min), 3′-PO4 / Initial Rate (%Overhang/min), 3′-PGA / Initial Rate (%Overhang/min), 3′-PG / Initial Rate (%Overhang/min), 5′-AL / Initial Rate (%Overhang/min), 5′-GemDiol / Initial Rate (%Overhang/min), 5′-OH / Initial Rate (%Overhang/min), 5′-PO4 / Initial Rate (%Overhang/min), 5′-PPA: MALDI-TOF time dependence; for Initial Rate (%Overhang/min), 3′-AL: overhang 3′-aldehyde; for Initial Rate (%Overhang/min), 3′-OH: overhang 3′-hydroxyl; for Initial Rate (%Overhang/min), 3′-PO4: overhang 3′-phosphates; for Initial Rate (%Overhang/min), 3′-PGA: overhang 3′-phosphoglycaldehyde; for Initial Rate (%Overhang/min), 3′-PG: overhang 3′-phosphoglycolate; for Initial Rate (%Overhang/min), 5′-AL: overhang 5′-aldehyde; for Initial Rate (%Overhang/min), 5′-GemDiol: overhang 5′-geminal diol; for Initial Rate (%Overhang/min), 5′-OH: overhang 5′-hydroxyl; for Initial Rate (%Overhang/min), 5′-PO4: overhang 5′-phosphate; for Initial Rate (%Overhang/min), 5′-PPA: overhang 5′-phosphopropenal; for Relative Initial Rate (Normalized Intensity/min × 1000), position A6 / Relative Initial Rate (Normalized Intensity/min × 1000), position A15 / Relative Initial Rate (Normalized Intensity/min × 1000), position A19 / Relative Initial Rate (Normalized Intensity/min × 1000), position A27 / Relative Initial Rate (Normalized Intensity/min × 1000), position A30 / Relative Initial Rate (Normalized Intensity/min × 1000), position C10 / Relative Initial Rate (Normalized Intensity/min × 1000), position C33 / Relative Initial Rate (Normalized Intensity/min × 1000), position G5 / Relative Initial Rate (Normalized Intensity/min × 1000), position G9 / Relative Initial Rate (Normalized Intensity/min × 1000), position G11 / Relative Initial Rate (Normalized Intensity/min × 1000), position G28 / Relative Initial Rate (Normalized Intensity/min × 1000), position U12 / Relative Initial Rate (Normalized Intensity/min × 1000), position U14 / Relative Initial Rate (Normalized Intensity/min × 1000), position U25 / Relative Initial Rate (Normalized Intensity/min × 1000), position U26 / Relative Initial Rate (Normalized Intensity/min × 1000), position U29 / Relative Initial Rate (Normalized Intensity/min × 1000), position U31: 10 μM SLIIb, 10 μM copper-peptide
How it was run: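 Reactions contained 10 μM Fl-SLIIb, 10 μM Cu–peptide, 1 mM ascorbate and 1 mM H2O2, and were sampled at 2–180 min. They were quenched on ice, C18-desalted, and analysed by negative-ion reflectron MALDI-TOF (HPA/ammonium citrate matrix, ≥1000 shots). Peaks with m/z >1500 and S/N >5 were assigned against expected product masses. Products were summed per overhang type and expressed as a fraction at each time point. Initial rate was taken from the linear region (first ~40 min).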

[3] = system: 5′-fluorescein labeled HCV SLIIb; conditions: pseudo Michaelis-Menten, fluorescence; ref 4b; cited from earlier work

Substance: GGHKFRY-Cu [8-Cu]
- kcat/KM [1]: 120 M⁻¹ s⁻¹
- Initial Rate (%Overhang/min), 2′, 3′-cPO4 [2]: 0.1 ± 0.1 %Overhang/min
- Initial Rate (%Overhang/min), 3′-AL [2]: 0.2 ± 0.1 %Overhang/min
- Initial Rate (%Overhang/min), 3′-OH [2]: 0.4 ± 0.1 %Overhang/min
- Initial Rate (%Overhang/min), 3′-PO4 [2]: 1.3 ± 0.2 %Overhang/min
- Initial Rate (%Overhang/min), 3′-PGA [2]: 0.3 ± 0.1 %Overhang/min
- Initial Rate (%Overhang/min), 3′-PG [2]: 0.1 ± 0.1 %Overhang/min
- Initial Rate (%Overhang/min), 5′-AL [2]: 0.9 ± 0.1 %Overhang/min
- Initial Rate (%Overhang/min), 5′-GemDiol [2]: 0.5 ± 0.1 %Overhang/min
- Initial Rate (%Overhang/min), 5′-OH [2]: 1.1 ± 0.4 %Overhang/min
- Initial Rate (%Overhang/min), 5′-PO4 [2]: 0.7 ± 0.1 %Overhang/min
- Initial Rate (%Overhang/min), 5′-PPA [2]: 0.7 ± 0.1 %Overhang/min
- Relative Initial Rate (Normalized Intensity/min × 1000), position A6 [2]: - ^a
- Relative Initial Rate (Normalized Intensity/min × 1000), position A15 [2]: - ^a
- Relative Initial Rate (Normalized Intensity/min × 1000), position A19 [2]: - ^a
- Relative Initial Rate (Normalized Intensity/min × 1000), position A27 [2]: 1.1 ± 0.3 Normalized Intensity/min × 1000
- Relative Initial Rate (Normalized Intensity/min × 1000), position A30 [2]: <1 Normalized Intensity/min × 1000
- Relative Initial Rate (Normalized Intensity/min × 1000), position C10 [2]: - ^a
- Relative Initial Rate (Normalized Intensity/min × 1000), position C33 [2]: - ^a
- Relative Initial Rate (Normalized Intensity/min × 1000), position G5 [2]: 3.7 ± 1.8 Normalized Intensity/min × 1000
- Relative Initial Rate (Normalized Intensity/min × 1000), position G9 [2]: - ^a
- Relative Initial Rate (Normalized Intensity/min × 1000), position G11 [2]: 0.6 ± 0.2 Normalized Intensity/min × 1000
- Relative Initial Rate (Normalized Intensity/min × 1000), position G28 [2]: <1 Normalized Intensity/min × 1000
- Relative Initial Rate (Normalized Intensity/min × 1000), position U12 [2]: - ^a
- Relative Initial Rate (Normalized Intensity/min × 1000), position U14 [2]: - ^a
- Relative Initial Rate (Normalized Intensity/min × 1000), position U25 [2]: <1 Normalized Intensity/min × 1000
- Relative Initial Rate (Normalized Intensity/min × 1000), position U26 [2]: <1 Normalized Intensity/min × 1000
- Relative Initial Rate (Normalized Intensity/min × 1000), position U29 [2]: <1 Normalized Intensity/min × 1000
- Relative Initial Rate (Normalized Intensity/min × 1000), position U31 [2]: - ^a

Substance: GGHYrFK-Cu [1-Cu]
- Km [3]: 0.8 ± 0.1 µM
- kcat [3]: 0.00883 ± 0.00033 s⁻¹
- kcat/KM [3]: 11000 M⁻¹ s⁻¹

Substance: GGHYRFK-Cu [3-Cu]
- kcat/KM [1]: 23.3 M⁻¹ s⁻¹
- Initial Rate (%Overhang/min), 2′, 3′-cPO4 [2]: 0.7 ± 0.3 %Overhang/min
- Initial Rate (%Overhang/min), 3′-AL [2]: 0.8 ± 0.1 %Overhang/min
- Initial Rate (%Overhang/min), 3′-OH [2]: 1.1 ± 0.5 %Overhang/min
- Initial Rate (%Overhang/min), 3′-PO4 [2]: 0.4 ± 0.1 %Overhang/min
- Initial Rate (%Overhang/min), 3′-PGA [2]: 0.3 ± 0.1 %Overhang/min
- Initial Rate (%Overhang/min), 3′-PG [2]: 0.2 ± 0.1 %Overhang/min
- Initial Rate (%Overhang/min), 5′-AL [2]: 0.7 ± 0.1 %Overhang/min
- Initial Rate (%Overhang/min), 5′-GemDiol [2]: 0.3 ± 0.1 %Overhang/min
- Initial Rate (%Overhang/min), 5′-OH [2]: 2.0 ± 0.6 %Overhang/min
- Initial Rate (%Overhang/min), 5′-PO4 [2]: 0.4 ± 0.1 %Overhang/min
- Initial Rate (%Overhang/min), 5′-PPA [2]: 0.3 ± 0.1 %Overhang/min
- Relative Initial Rate (Normalized Intensity/min × 1000), position A6 [2]: - ^a
- Relative Initial Rate (Normalized Intensity/min × 1000), position A15 [2]: - ^a
- Relative Initial Rate (Normalized Intensity/min × 1000), position A19 [2]: - ^a
- Relative Initial Rate (Normalized Intensity/min × 1000), position A27 [2]: - ^a
- Relative Initial Rate (Normalized Intensity/min × 1000), position A30 [2]: - ^a
- Relative Initial Rate (Normalized Intensity/min × 1000), position C10 [2]: - ^a
- Relative Initial Rate (Normalized Intensity/min × 1000), position C33 [2]: - ^a
- Relative Initial Rate (Normalized Intensity/min × 1000), position G5 [2]: - ^a
- Relative Initial Rate (Normalized Intensity/min × 1000), position G9 [2]: 1.4 ± 0.3 Normalized Intensity/min × 1000
- Relative Initial Rate (Normalized Intensity/min × 1000), position G11 [2]: - ^a
- Relative Initial Rate (Normalized Intensity/min × 1000), position G28 [2]: 1.0 ± 0.5 Normalized Intensity/min × 1000
- Relative Initial Rate (Normalized Intensity/min × 1000), position U12 [2]: 1.2 ± 0.7 Normalized Intensity/min × 1000
- Relative Initial Rate (Normalized Intensity/min × 1000), position U14 [2]: 1.2 ± 0.1 Normalized Intensity/min × 1000
- Relative Initial Rate (Normalized Intensity/min × 1000), position U25 [2]: - ^a
- Relative Initial Rate (Normalized Intensity/min × 1000), position U26 [2]: - ^a
- Relative Initial Rate (Normalized Intensity/min × 1000), position U29 [2]: - ^a
- Relative Initial Rate (Normalized Intensity/min × 1000), position U31 [2]: - ^a
